Eight compounds from ChEMBL document CHEMBL1154303, “Cytotoxic and antiplasmodial compounds from the roots of Strophioblachia fimbricalyx” (J Nat Prod, 2009) can be followed below.

In one test the test system is NCI-H187. Nature of the test: Cytotoxicity against human NCI-H187 cells by SRB assay. Type of test: functional, cell-based. (In general: The SRB assay estimates cell density from bound dye.)
Another test concerns KB. Nature of the test: Cytotoxicity against human KB cells by SRB assay. Type of test: functional, cell-based.
In another test the test system is MCF7. Nature of the test: Cytotoxicity against human MCF7 cells by SRB assay. The class given is functional, cell-based.
For a further test, the system named is Vero. Nature of the test: Cytotoxicity against african green monkey Vero cells by SRB assay. Conditions: Chlorocebus sabaeus. The class given is cell-based.
The test system of the next test is Plasmodium falciparum. Nature of the test: Antiplasmodial activity against multidrug-resistant Plasmodium falciparum K1 assessed as [G-3H]hypoxanthine uptake after 24 hrs by scintillation counting. The class given is functional, organism-based. Conditions: K1, 24 h. The method, boiled down:
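Microculture radioisotope technique on the multidrug-resistant K1 strain of P. falciparum; activity reported in µg/mL.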

Test [1] concerns Radical scavenging activity. Nature of the test: Antioxidant activity assessed as DPPH radical scavenging activity. The class given is functional. The essentials: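 DPPH radical-scavenging test run per a published method. Activity is expressed in µg/mL, and a positive control substance was included.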

Values after ≈ are worked out from the molar mass of the structure shown.

Turning to `COC1=Cc2c(cc(O)c3cc(C)c(OC)cc23)C(C)(C)C1=O`, the concentration for half-maximal inhibition (IC50) – broadly, the point on the concentration scale where inhibition reaches its midpoint – is 0.8 µg/mL (≈ 2.56 µM) with NCI-H187; 0.8 µg/mL (≈ 2.56 µM) with KB; 2.9 µg/mL (≈ 9.28 µM) in the test with MCF7; 3.1 µg/mL (≈ 9.92 µM) in the test on Vero; 2.7 µg/mL (≈ 8.64 µM) in the test with Plasmodium falciparum; 29.1 µg/mL (≈ 93.2 µM) in test [1].

On to `COc1cc2c(cc1C)c(OC)cc1cc(C)c(=O)c(OC)cc12`, for which the IC50 in the test on NCI-H187 is > 5 µg/mL; in the test with KB, 4 µg/mL (≈ 12.3 µM); in the test with MCF7, > 5 µg/mL; with Vero it was > 20 µg/mL; in the test on Plasmodium falciparum it was 3.2 µg/mL (≈ 9.87 µM); in test [1], > 100 µg/mL.

Regarding `COc1cc2c(cc1C)c(OC)cc1cc(C)c(=O)cc(OC)c12`, the IC50 is > 5 µg/mL with NCI-H187; 3.9 µg/mL (≈ 12 µM) in the test on KB; > 5 µg/mL with MCF7; > 20 µg/mL in the test on Vero; > 20 µg/mL with Plasmodium falciparum; > 100 µg/mL in test [1].

Turning to `C[C@H]1[C@@H](O)O[C@@H]2O[C@@]3(C)CC[C@H]4[C@H](C)CC[C@@H]1[C@@]24OO3` [ARTENIMOL], in the test with Plasmodium falciparum, the IC50 was determined as 0.004 µg/mL (≈ 0.0141 µM).

On to `Cc1cc(C(C)(C)C)c(O)c(C(C)(C)C)c1` [BUTYLATED HYDROXYTOLUENE], for which the IC50 in test [1] is 18.8 µg/mL (≈ 85.3 µM).

`COc1cccc2c1C(=O)c1c(O)c3c(c(O)c1C2=O)C[C@@](O)(C(=O)CO)C[C@@H]3O[C@H]1C[C@H](N)[C@H](O)[C@H](C)O1` [DOXORUBICIN]: the 50% inhibitory concentration (IC50) in the test with NCI-H187 was found to be 0.04 µg/mL (≈ 0.0736 µM); in the test on KB, 0.13 µg/mL (≈ 0.239 µM).

Consider `Cc1c2ccncc2c(C)c2c1[nH]c1ccccc12` [ELLIPTECINE], for which the IC50 in the test on NCI-H187 came out at 0.44 µg/mL (≈ 1.79 µM); in the test with KB, 0.48 µg/mL (≈ 1.95 µM); in the test on Vero it was 0.48 µg/mL (≈ 1.95 µM).

Take `COC1=Cc2c(cc(OC)c3cc(C)c(OC)cc23)C(C)(C)C1=O` [TRIGONOSTEMONE]: the IC50 was > 5 µg/mL in the test on NCI-H187; > 5 µg/mL with KB; > 5 µg/mL with MCF7; > 20 µg/mL in the test with Vero; > 20 µg/mL in the test on Plasmodium falciparum; > 100 µg/mL in test [1].
